# Laboratory results taken from ChEMBL document CHEMBL3112552, “Structure activity relationship studies of 3-arylsulfonyl-pyrido[1,2-a]pyrimidin-4-imines as potent 5-HT₆ antagonists” (Bioorg Med Chem, 2014).
# The source made the active and inactive calls. No cut-off for these calls is given here.
# Experiments:
# [1] = target: T1, 5-hydroxytryptamine receptor 6 (Homo sapiens, UniProt P50406); test: Antagonist activity at human cloned 5-HT6 receptor expressed in HeLa cells assessed as inhibition of 5-HT-stimulated conversion of [alpha-33P]ATP to [33P]cAMP; type: functional, cell-based
# [2] = Half life in human liver microsomes at 0.5 uM in presence of NADPH; type: ADME
# Summary of the method: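 Test compound incubated with human liver microsomes (1 mg/ml) plus NADPH (1 mM) for 0–45 min. Reactions were stopped and parent remaining in supernatant was quantified by LC–MS/MS. T1/2 was taken from the plot of % remaining versus time. Omeprazole was run as a reference control.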
# [3] = target: T1, 5-hydroxytryptamine receptor 6; test: Displacement of [3H]LSD from human cloned 5-HT6 receptor expressed in HeLa cells; type: cell-based
# [4] = Ratio of drug level in brain to plasma in rat at 10 mg/kg, ip; type: ADME, organism-based; design: dose 10 mg/kg, route intraperitoneal; details: read-out: BPR
# Summary of the method: (§1)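 Rats received a single intraperitoneal dose of 10 mg/kg. Brain and plasma drug levels were measured 30 minutes post-dose, and the brain/plasma ratio was derived from them.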
# [5] = Permeability of the compound; type: ADME; details: not told; read-out: permeability
# [6] = Oral bioavailability in rat; type: ADME, organism-based; details: in vivo
# [7] = system: Brain; test: Drug uptake in rat brain at 10 mg/kg, ip; type: ADME, organism-based; design: dose 10 mg/kg, route intraperitoneal; details: in vivo, read-out: Drug uptake; summary of the method: as §1
# T1 sequence (P50406 whole entry): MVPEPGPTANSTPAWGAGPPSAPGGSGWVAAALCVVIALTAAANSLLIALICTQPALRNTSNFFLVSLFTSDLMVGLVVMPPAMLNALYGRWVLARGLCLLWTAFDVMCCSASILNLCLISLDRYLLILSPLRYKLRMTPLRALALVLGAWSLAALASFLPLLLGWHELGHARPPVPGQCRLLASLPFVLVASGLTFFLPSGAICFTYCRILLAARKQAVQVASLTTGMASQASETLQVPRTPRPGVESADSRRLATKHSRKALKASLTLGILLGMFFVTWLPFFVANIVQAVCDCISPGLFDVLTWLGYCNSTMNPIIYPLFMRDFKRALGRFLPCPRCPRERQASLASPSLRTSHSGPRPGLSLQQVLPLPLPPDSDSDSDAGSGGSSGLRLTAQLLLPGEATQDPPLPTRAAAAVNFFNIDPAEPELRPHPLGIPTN
antagonist activity (active/inactive call) [1],half-life at 0.5 µM [2],IC50 [3],Kp [4],Papp [5],bioavailability [6],concentration [7],Compound
Active,3.1 min,22 nM,,,,,CSc1nc2ccccn2c(=N)c1S(=O)(=O)c1ccc(F)cc1
Active,4.1 min,50 nM,,,,,CSc1nc2ccccn2c(=N)c1S(=O)(=O)c1cc(C)c(Cl)cc1C
Active,,8.8 nM,,,,,CSc1nc2ccc(C(N)=O)cn2c(=N)c1S(=O)(=O)c1ccccc1
Active,2.8 min,420 nM,,,,,CSc1nc2ccccn2c(=N)c1S(=O)(=O)c1ccc(OC(F)(F)F)cc1
Active,,470 nM,,,,,COC(=O)c1ccc2nc(SC)c(S(=O)(=O)c3ccccc3)c(=N)n2c1
Active,5.2 min,,1.2,17 ×10⁻⁶ cm/s,< 1%,1900 nM,CSc1nc2ccccn2c(=N)c1S(=O)(=O)c1ccccc1
Active,43 min,83 nM,,,,,CSc1nc2ccccn2/c(=N\C(C)=O)c1S(=O)(=O)c1ccccc1
Active,7.5 min,56 nM,,,,,CSc1nc2ccc(Br)cn2c(=N)c1S(=O)(=O)c1ccccc1
Active,5.5 min,330 nM,,,,,CSc1nc2c(Cc3ccccc3)cccn2c(=N)c1S(=O)(=O)c1ccccc1
Active,3.9 min,65 nM,,,,,CSc1nc2ccccn2c(=N)c1S(=O)(=O)c1ccc(C(C)(C)C)cc1
Active,,250 nM,,,,,C[S+]([O-])c1nc2ccccn2c(=N)c1S(=O)(=O)c1ccccc1 (stereo unspecified)
Active,,126 nM,,,,,CSc1nc2c(Br)cc(C)cn2c(=N)c1S(=O)(=O)c1ccccc1
Active,,11 nM,,,,,CSc1nc2ccccn2c(=N)c1S(=O)(=O)c1ccccc1Cl
Active,,2 nM,,,,,CCNc1nc2ccccn2c(=N)c1S(=O)(=O)c1ccccc1
Active,,3.4 nM,,,,,CSc1nc2c(C)cccn2c(=N)c1S(=O)(=O)c1ccccc1
Active,,28 nM,,,,,CSc1nc2ccc(Cl)cn2c(=N)c1S(=O)(=O)c1ccccc1
Active,,80 nM,,,,,CCc1ccn2c(=N)c(S(=O)(=O)c3ccccc3)c(SC)nc2c1
Active,,60 nM,,,,,Cc1ccc(Nc2nc3ccc(C)cn3c(=N)c2S(=O)(=O)c2ccccc2)nc1

antagonist activity (active/inactive call) [1],half-life at 0.5 µM [2],IC50 [3],Kp [4],Papp [5],bioavailability [6],concentration [7],Compound
Active,,41 nM,,,,,CSc1nc2cc(C)ccn2c(=N)c1S(=O)(=O)c1ccccc1
Active,,59 nM,,,,,CSc1nc2ccccn2c(=N)c1S(=O)(=O)c1ccc2ccccc2c1
Active,7.9 min,55 nM,,,,,CSc1nc2c3ccccc3ccn2c(=N)c1S(=O)(=O)c1ccccc1
Active,,57 nM,,,,,CSc1nc2c3ncccc3ccn2c(=N)c1S(=O)(=O)c1ccccc1
Active,40 min,52 nM,,,,,CSc1nc2ccccn2c(=O)c1S(=O)(=O)c1ccccc1
Active,,12 nM,,,,,CCOc1nc2ccccn2c(=N)c1S(=O)(=O)c1ccccc1
Active,,60 nM,,,,,CSc1nc2c(C)cc(Cc3ccccc3)cn2c(=N)c1S(=O)(=O)c1ccccc1
Active,,1.3 nM,,,,,CSc1nc2ccc(C)cn2c(=N)c1S(=O)(=O)c1ccccc1
Active,,12 nM,,,,,CSc1nc2c(C)cc(Br)cn2c(=N)c1S(=O)(=O)c1ccccc1
Active,13.7 min,21 nM,,,,,COc1nc2ccccn2c(=N)c1S(=O)(=O)c1ccccc1
Active,2.8 min,120 nM,,,,,C/N=c1/c(S(=O)(=O)c2ccccc2)c(SC)nc2ccccn12
Active,,700 nM,,,,,CCCc1ccn2c(=N)c(S(=O)(=O)c3ccccc3)c(SC)nc2c1
Active,,42 nM,,,,,N=c1c(S(=O)(=O)c2ccccc2)c(NCCO)nc2ccccn12
Active,,28 nM,,,,,CSc1nc2ccc(F)cn2c(=N)c1S(=O)(=O)c1ccccc1
Active,3.1 min,18 nM,,,,,CSc1nc2ccccn2c(=N)c1S(=O)(=O)c1ccc(Cl)c(Cl)c1
Active,7.2 min,2.4 nM,,,,,CNc1nc2ccccn2c(=N)c1S(=O)(=O)c1ccccc1
,26 min,,,,,,COc1ccc2[nH]c([S+]([O-])Cc3ncc(C)c(OC)c3C)nc2c1 (stereo unspecified) [OMEPRAZOLE]
